{"data": "Published values pooled from the literature", "target": "NUAK family SNF1-like kinase 2 (NUAK2, Homo sapiens, UniProt Q9H093)", "Sequence (Q9H093 1-628, as in one of the studies)": "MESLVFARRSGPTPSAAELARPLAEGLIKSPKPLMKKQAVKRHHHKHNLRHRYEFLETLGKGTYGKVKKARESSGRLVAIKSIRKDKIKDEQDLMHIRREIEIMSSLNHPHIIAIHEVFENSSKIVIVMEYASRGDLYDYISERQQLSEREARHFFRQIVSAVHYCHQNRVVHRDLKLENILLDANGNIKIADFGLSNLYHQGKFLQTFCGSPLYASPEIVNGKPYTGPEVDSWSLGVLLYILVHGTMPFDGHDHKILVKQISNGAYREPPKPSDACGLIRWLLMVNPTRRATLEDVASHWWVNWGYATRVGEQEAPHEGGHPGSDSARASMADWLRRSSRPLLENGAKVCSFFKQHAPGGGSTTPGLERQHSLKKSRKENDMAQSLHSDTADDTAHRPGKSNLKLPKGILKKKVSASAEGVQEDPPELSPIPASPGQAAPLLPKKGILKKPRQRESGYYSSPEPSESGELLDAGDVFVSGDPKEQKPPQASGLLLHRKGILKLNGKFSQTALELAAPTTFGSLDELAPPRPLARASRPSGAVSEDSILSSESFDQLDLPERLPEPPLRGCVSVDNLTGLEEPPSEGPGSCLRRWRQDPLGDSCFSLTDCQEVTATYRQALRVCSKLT"}
{"Compound": "O=C(NCCCN1CCOCC1)c1ccc(Nc2ncc(Cl)c(-c3ccc(Cl)s3)n2)cc1", "assay": "binding, competition with immobilised ligand", "conditions": "1 µM", "remaining binding": "0.85%"}
{"Compound": "COc1cccc(CNC(=O)c2nc3scc(COCc4ccc(C(=O)O)cc4)c3c(=O)[nH]2)c1", "assay": "cell-free assay, competition with immobilised ligand", "conditions": "1 µM", "remaining binding": "76.4%"}
{"Compound": "c1cnn2ncc(-c3ccnc(N4CCC45COC5)n3)c2c1", "assay": "binding", "conditions": "1 µM", "remaining binding": "64%"}
{"Compound": "Cc1c(NC(=O)c2cc(C(N)=O)nc3cc(F)ccc23)c(C(F)(F)F)nn1Cc1ccc(C#N)cc1", "assay": "cell-free assay, competition with immobilised ligand", "conditions": "1 µM", "remaining binding": "83%"}
{"Compound": "C[C@@H]1CN(c2ccc3ncc(-c4ccc5[nH]nc(C6CC6)c5c4)n3n2)C[C@H](C)O1", "assay": "binding, competition with immobilised ligand", "conditions": "50 nM", "remaining binding": "89%"}
{"Compound": "CCN1CCN(Cc2ccc(C(=O)Nc3ccc(C)c(Oc4ccc5c(c4)CC(=O)N5)c3)cc2C(F)(F)F)CC1", "assay": "binding, competition with immobilised ligand", "conditions": "1 µM", "remaining binding": "100%"}
{"Compound": "CNC(=O)[C@@H]1CC[C@@H](n2c(-c3ccc4cnccc4c3)nc3ccc(C(=O)NCc4cccc(C(N)=O)c4)cc32)C1", "assay": "binding, competition with immobilised ligand", "conditions": "1 µM", "remaining binding": "100%"}
{"Compound": "CNCc1ccccc1-c1csc([C@H](C)Nc2nc(C)nc3cc(OC)c(OC)cc23)c1", "assay": "cell-free assay, competition with immobilised ligand", "conditions": "1 µM", "remaining binding": "100%"}
{"Compound": "C[C@@H]1CCN(c2nccc(-c3cnn4ncccc34)n2)C1", "assay": "binding", "conditions": "1 µM", "remaining binding": "74%"}
{"Compound": "Cc1cnc(Nc2ccc(C(=O)N3CCC(N4CCCC4)CC3)cc2)nc1-c1cc2ccccc2s1", "assay": "binding, competition with immobilised ligand", "conditions": "1 µM", "remaining binding": "1%"}
{"Compound": "CN(C)c1nccc(-c2cnc3ncccn23)n1", "assay": "binding", "conditions": "1 µM", "remaining binding": "83%"}
{"Compound": "O=C(Nc1c[nH]nc1C(=O)NC1CCNCC1)c1cc(F)cc(F)c1", "assay": "binding, competition with immobilised ligand", "conditions": "1 µM", "remaining binding": "100%"}
{"Compound": "N[C@H]1CCN(c2nccc(-c3cnn4ncccc34)n2)C1", "assay": "binding", "conditions": "1 µM", "remaining binding": "100%"}
{"Compound": "CS(=O)(=O)NCC[C@H](NC(=O)c1cncc2c1cnn2-c1ccc(F)cc1)c1ccnc(S(C)(=O)=O)c1", "assay": "cell-free assay, competition with immobilised ligand", "conditions": "1 µM", "remaining binding": "100%"}
{"Compound": "F[C@@H]1CCN(c2nccc(-c3cnn4ncccc34)n2)C1", "assay": "binding", "conditions": "1 µM", "remaining binding": "88%"}
{"Compound": "COc1cnc(Nc2cccc(S(N)(=O)=O)c2)nc1N1CCN(c2ccccc2)C(=O)C1", "assay": "binding, competition with immobilised ligand", "conditions": "1 µM", "remaining binding": "54%"}
{"Compound": "CNC(=O)Nc1ccc2c(c1)CC[C@@]21OC(=O)N(CC(=O)N(Cc2ccc(F)cc2)[C@@H](C)C(F)(F)F)C1=O", "assay": "cell-free assay, competition with immobilised ligand", "conditions": "1 µM", "remaining binding": "74%"}
{"Compound": "CN(C)c1nccc(-c2cnn3ncccc23)n1", "assay": "binding", "conditions": "1 µM", "remaining binding": "100%"}
{"Compound": "Nc1c(C(=O)NCc2ccc(C(=O)NCCCC3CCCCC3)cc2)cnn1-c1ccccc1", "assay": "cell-free assay, competition with immobilised ligand", "conditions": "0.1 µM", "remaining binding": "100%"}
{"Compound": "O=C(c1ccc(Nc2ncc(Cl)c(-c3ccc(Cl)s3)n2)cc1)N1CCC(N2CCCC2)CC1", "assay": "binding, competition with immobilised ligand", "conditions": "1 µM", "remaining binding": "0.4%"}
{"Compound": "N#Cc1ccccc1CSc1nnc2c(n1)[nH]c1ccccc12", "assay": "binding, competition with immobilised ligand", "conditions": "10 µM", "remaining binding": "93%"}
{"Compound": "COc1cc(-c2cn(C3CCc4ccccc4N(CC(F)(F)F)C3=O)nn2)ccc1-n1ccc(C)n1 (stereo not shown)", "assay": "cell-free assay, competition with immobilised ligand", "conditions": "1 µM", "remaining binding": "88%"}
